Bioassay records (PubChem)
APOBEC3G inh = blocks human APOBEC3G single-stranded DNA deamination; Q9HC16; recombinant A3G, ssDNA deamination FAM/TAMRA fluorescence; inhibition, % at 20 µM; 330,000 compounds, 0.28% hits; AID 493012;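 active = inhibition of at least 40% at 20 µM, with no more than 30% in the related APOBEC3A deaminase screen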
GASC-1 inh = inhibitors of human GASC-1 (JMJD2C) demethylase. Q9H3R0. GST-JMJD2C(1-420) H3K9me3 demethylation, DELFIA europium. inhibition, % at 2.35 µM. 330,000 compounds, 0.069% hits;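 active = more than half of a compound's replicate wells show inhibition beyond 50%, single wells judged on their own value; inconclusive = some, but no more than half, of replicates pass 50% inhibition; inactive = no replicate passes 50% inhibition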;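 note: signal counts dimethyl H3K9 product captured on neutravidin plate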
Target sequence (Q9H3R0 1-420 limits assumed): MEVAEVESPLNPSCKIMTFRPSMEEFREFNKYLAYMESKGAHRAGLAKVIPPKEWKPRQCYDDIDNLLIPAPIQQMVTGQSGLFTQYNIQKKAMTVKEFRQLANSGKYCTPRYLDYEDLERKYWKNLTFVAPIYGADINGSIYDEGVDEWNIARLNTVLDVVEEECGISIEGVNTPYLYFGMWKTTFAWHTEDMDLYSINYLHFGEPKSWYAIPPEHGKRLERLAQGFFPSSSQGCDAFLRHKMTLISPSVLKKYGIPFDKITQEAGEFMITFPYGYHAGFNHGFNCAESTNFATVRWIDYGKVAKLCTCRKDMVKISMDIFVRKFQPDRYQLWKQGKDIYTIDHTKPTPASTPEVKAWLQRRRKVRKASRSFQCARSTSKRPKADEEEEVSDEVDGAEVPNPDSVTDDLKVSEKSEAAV
APOBEC3A inh = blocks human APOBEC3A ssDNA deamination. inhibition, % at 20 µM. P31941. AID 493011. 330,000 compounds, 0.41% hits. recombinant A3A, FAM/TAMRA ssDNA deamination fluorescence;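 active = at least 40% inhibition at 20 µM here, with at most 30% in a related deaminase screen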
UCH37 inh = blocks the human deubiquitinase UCH37. Q9Y5K5. purified proteasome/UCH37, Ub-AMC cleavage fluorescence. inhibition, % (test concentration not listed). 330,000 compounds, 0.33% hits. AID 588478;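 active = mean inhibition over replicate wells above about 20%, limit read from the data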
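Material: Human UCH37 enzyme supplied as purified proteasome complex | Schedule: 30 min compound-proteasome preincubation then 25 min substrate reaction, room temperature | Detection: AMC fluorescence from Ub-AMC cleavage, excitation 355 nm, emission 460 nm | Benchmarks: Wells without proteasome as full block, compound-free enzyme plus substrate as uninhibited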
APOBEC3G confirm = APOBEC3G (human) deaminase inhibition, confirmed. 890 compounds, 72% hits. inhibition, % at 20 µM. recombinant A3G ssDNA deaminase, UDG/FAM-TAMRA fluorescence. shares compounds with APOBEC3G inh;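 active = inhibition reaching a set limit in any replicate at 20 µM, the limit being 80% of the first screen's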
UDG ctr A3G = counter-screen for APOBEC3G inhibitors: E. coli UDG; UDG counterscreen, FAM/TAMRA oligo fluorescence; inhibition, % at 20 µM; 710 tested, under 10 active; shares compounds with APOBEC3G inh; AID 504715;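 active = compounds giving 40% or more inhibition at 20 µM in any one of the three replicates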;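 note: inhibitors lower the FAM signal released by uracil excision and alkaline cleavage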
A number is an active result; i = inactive; ? = inconclusive; nt = no result shown; ! = not confirmed by another sample. This is a sample that favours compounds with a hit; in the whole collection about 0.97% have one here.

SMILES	APOBEC3G inh	GASC-1 inh	APOBEC3A inh	UCH37 inh	APOBEC3G confirm	UDG ctr A3G
Cc1ccc(S(=O)(=O)/C(C#N)=C/c2c(N3CCCCC3)nc3ccccn3c2=O)cc1	48.9	i	i	i	i	i
COc1ccccc1C=NNC(=O)c1cccc(OC(F)(F)C(F)F)c1	nt	nt	nt	i	nt	nt
O=C(Cn1sc2ccccc2c1=O)NC12CC3CC(CC(C3)C1)C2	78.5	i	i	nt	78.4	i
Cc1ccccc1N=Cc1cccc(O)c1O	70	i	i	i	51	nt
COc1ccc(Br)cc1C=NNC(=O)CN1CCN(Cc2ccccc2)CC1	nt	nt	nt	i	nt	nt
CC12CCC(C(=O)O)(CC1=NO)C2(C)C (stereo not given)	nt	nt	nt	i	nt	nt
C=C(C)C(=O)Nc1cccc(C2=NOC3(C2)C[C@@H](C(N)=O)N(C(=O)/C=C/CC)C3)c1 (stereo not given in full)	91.4	i	i	i	92.8	i
O=C(O)CC(Sc1n[nH]c(=S)s1)C(=O)O (stereo not given)	43.8	i	i	i	60.0	i
COc1ccc2c(C)cc3n[nH]c(=S)n3c2c1	52.4	i	i	i	87.1	i
CC(=Nc1nc2ccccc2n1C)c1cc(Cl)ccc1O	nt	nt	nt	i	nt	nt
Fc1ccc(-n2c(-c3ccco3)n[nH]c2=S)cc1	nt	i	nt	i	nt	nt
O=C(CCNC(=O)c1ccccc1Cl)Nc1ccncc1	i	i	i	i	nt	nt
COc1ccc(C=NNC(=O)CN(C)C(=O)OCc2ccccc2)cc1OC	nt	nt	nt	i	nt	nt
CN(C)/C=C(\C#N)C(=O)NN=C(CC(=O)C(F)(F)F)c1ccco1	nt	nt	nt	i	nt	nt
O=C(Nc1ccncc1)Nc1cccc(C(F)(F)F)c1	i	i	i	i	nt	nt
Cc1nnsc1C(=O)NNc1ccc(C(C)(C)C)cc1	52.6	i	i	i	i	i
Cc1ccc(CNC(=O)CSc2nc3ccsc3c(=O)n2Cc2ccccn2)cc1	i	i	i	i	nt	nt
CC(=NNc1cc(-c2ccccc2)nc(-c2ccccc2)n1)c1ccc(O)c(C)c1	nt	nt	nt	i	nt	nt
Cc1cccc[n+]1CC(=O)N1c2ccccc2Sc2ccccc21	i	i	i	i	nt	nt
O=C(Cn1c(=O)oc2ccccc21)Nc1nc(-c2ccccc2)cs1	i	i	i	i	nt	nt
S=c1[nH]nc(-c2ccncc2)n1/N=C/c1ccccc1	55.1	i	i	nt	70.8	i
COc1cc(C(=O)N2C(=O)CCC2=O)cc(OC)c1OC	57.2	i	i	i	i	i
O=C(Cn1c(=O)oc2ccccc21)Nc1n[nH]c(=S)s1	80.7	i	i	i	89.8	i
O=C(Cn1cc(C=NNC(=O)c2cccc3ccccc23)c2ccccc21)Nc1ccc(F)cc1	nt	nt	nt	i	nt	nt
COc1ccc(-n2c(=S)[nH]c3c(sc(=S)n3-c3ccccc3)c2=O)c(OC)c1	44.4	i	i	i	35.7	i
SMILES	APOBEC3G inh	GASC-1 inh	APOBEC3A inh	UCH37 inh	APOBEC3G confirm	UDG ctr A3G
CC(=NNC(=O)c1ccc(N2CCCC2=O)cc1)c1ccncc1	nt	nt	nt	i	nt	nt
Cc1ccc(C)c(N(CC(=O)NN=C2CCN(C)CC2)S(=O)(=O)c2ccccc2)c1	51.1	i	i	i	i	i
Cc1ccc(-c2n[nH]c3c2C(c2ccccc2)N(c2ccc(C(=O)O)cc2)C3=O)cc1 (stereo not given)	74.1	i	i	i	i	i
C/C(C=Nn1c(-c2ccncc2)n[nH]c1=S)=C/c1ccccc1	nt	nt	nt	i	nt	nt
COc1ccc(/C=N/n2c(-c3n[nH]c4c3CCC4)n[nH]c2=S)cc1OC	47.7	i	i	nt	60.6	i
O=S(=O)(Nc1ccc(O)c(NS(=O)(=O)c2ccccc2)c1)c1ccccc1	50.2	i	i	i	69.0	i
Cc1ccc(NC2=C/C(=N/S(=O)(=O)c3cccs3)c3ccccc3C2=O)cc1C	nt	i	nt	nt	nt	nt
COc1ccccc1N1CCN(N=C/C=C\c2ccco2)CC1	nt	nt	nt	i	nt	nt
COC(=O)c1ccc(CSc2n[nH]c(=S)s2)o1	49.9	i	i	i	59.2	i
COc1ccc(C)cc1NC(=O)C(=O)NN=C(C)CC(=O)Nc1cccnc1	nt	nt	nt	i	nt	nt
O=C(NCc1ccc(F)cc1)c1cccnc1C(=O)O	i	i	i	i	nt	nt
COC(=O)C(C)Sc1n[nH]c(=S)s1 (stereo not given)	83.9	i	i	i	84.3	i
CC1(CC(=O)N/N=C/c2ccc(-c3ccc(C(=O)O)cc3)o2)OCCO1	i	i	i	nt	nt	nt
